In brackets after ≈: the same amount, converted by molar mass.
Key:
[1] = Growth inhibitory activity against human lymphoblastoid W1L2:R865 cell line; type: functional, cell-based
Outline: (§1)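 IC50 read by cell counting. For the folate-rescue arm, W1L2 medium carried 10 μM thymidine plus 50 μM hypoxanthine. Values are mean ± SD or individual results.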

[2] = test system: WIL2; assay: Growth inhibitory activity against human lymphoblastoid W1L2 cell line in presence of 10 uM thymidine/50 uM hypoxanthine; type: functional, cell-based; outline: as §1
[3] = test system: WIL2; assay: Growth inhibitory activity against human lymphoblastoid W1L2 cell line; type: functional, cell-based; outline: as §1
[4] = Solubility at pH 7.4 was determined; type: physicochemical; conditions: buffer
Outline: (§2)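 About 2 mg solid shaken 18 h at 25 °C in the dark, then settled 30 min. pH rechecked (±0.2, readjusted, then 60 min re-equilibration). Centrifuged 1000g 15 min, 0.2 μm filtered, diluted 1:1 with MeCN. Assayed by RP18 HPLC, UV 295 nm, against a 3-point standard curve.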

[5] = Solubility at pH 6.0 was determined; type: physicochemical; conditions: buffer; outline: as §2
[6] = Solubility at pH 6.0; type: physicochemical; conditions: buffer; outline: as §2
[7] = Solubility at pH 7.4; type: physicochemical; conditions: buffer; outline: as §2
[8] = test system: Proteasome; assay: Chymotryptic inhibitory activity against 26S proteasome; type: functional, subcellular

solubility [4] [µM]	solubility [5] [µM]	solubility [6] [µM]	solubility [7] [µM]	IC50 [8] [nM]	Structure (SMILES)	IC50 [1] [nM]	IC50 [2] [nM]	IC50 [3] [nM]
					C#CCN(Cc1cc2c(=O)n(C)c(CN3CCC[C@H]3C(=O)OC)nc2cc1Cl)c1ccc(C(=O)NCc2cccnc2)cc1	24000	14	18
6 (≈ 3.52 µg/mL)	80 (≈ 47 µg/mL)				C#CCN(Cc1cc2c(=O)n(C)c(CN3CCCCC3)nc2cc1Cl)c1ccc(C(=O)NCCCn2cncn2)cc1	20000	800	840
		< 1	2.3 (≈ 1.19 µg/mL)		C#CCN(Cc1cc2c(O)nc(C)nc2cc1Br)c1ccc(C(=O)NCc2cccnc2)cc1	610	2.2	2.8
					C#CCN(Cc1cc2c(=O)n(C)c(CN(CC)CC)nc2cc1Cl)c1ccc(C(=O)NCc2cccnc2)cc1	> 50000	0.73	0.71
96 (≈ 57.7 µg/mL)	934 (≈ 561 µg/mL)				C#CCN(Cc1cc2c(=O)n(C)c(CN3CCN(C)CC3)nc2cc1Cl)c1ccc(C(=O)NCCCn2ccnc2)cc1	18000	2.3	2.1
2 (≈ 1.34 µg/mL)	2 (≈ 1.34 µg/mL)				C#CCN(Cc1cc2c(=O)n(CC(=O)N(CC)CC)c(CN3CCCCC3)nc2cc1Cl)c1ccc(C(=O)NCc2cccnc2)cc1	19000	8.4	9.4
0.5 (≈ 0.293 µg/mL)	2 (≈ 1.17 µg/mL)				C#CCN(Cc1cc2c(=O)n(C)c(CN3CCC(O)CC3)nc2cc1Cl)c1ccc(C(=O)NCc2cccnc2)cc1	18000	0.7	0.72
					C#CCN(Cc1cc2c(=O)n(C)c(CN3CCCC3)nc2cc1Cl)c1ccc(C(=O)NCc2cccnc2)cc1	24000	0.76	0.7
2 (≈ 1.14 µg/mL)	3 (≈ 1.71 µg/mL)				C#CCN(Cc1cc2c(=O)n(C)c(CN3CCOCC3)nc2cc1Cl)c1ccc(C(=O)NCc2cccnc2)cc1	19000	2	2
75 (≈ 46.1 µg/mL)	992 (≈ 609 µg/mL)				C#CCN(Cc1cc2c(=O)n(C)c(CN3CCN(CCO)CC3)nc2cc1Cl)c1ccc(C(=O)NCc2cccnc2)cc1	22000	7.1	7
146 (≈ 85.3 µg/mL)	636 (≈ 372 µg/mL)			3000	C#CCN(Cc1cc2c(=O)n(C)c(CN3CCN(C)CC3)nc2cc1Cl)c1ccc(C(=O)NCc2cccnc2)cc1	13000	0.32	0.49
					C#CCN(Cc1cc2c(=O)n(CC(=O)OC)c(CN3CCCCC3)nc2cc1Cl)c1ccc(C(=O)NCc2cccnc2)cc1	23000	9.6	11
286 (≈ 171 µg/mL)	1760 (≈ 1060 µg/mL)				C#CCN(Cc1cc2c(=O)n(C)c(CN3CCN(CC)CC3)nc2cc1Cl)c1ccc(C(=O)NCc2cccnc2)cc1	22000	0.78	0.78
5 (≈ 3.23 µg/mL)	23 (≈ 14.9 µg/mL)				C#CCN(Cc1cc2c(=O)n(C)c(CN3CCN(c4ccccc4)CC3)nc2cc1Cl)c1ccc(C(=O)NCc2cccnc2)cc1	940	5.4	7.2
					C#CCN(Cc1cc2c(=O)n(C)c(CN3CCCCC3)nc2cc1Cl)c1ccc(C(=O)NCc2cccnc2)cc1	14000	0.78	0.8
					C#CCN(Cc1cc2c(=O)n(CC(=O)N3CCCCC3)c(CN3CCCCC3)nc2cc1Cl)c1ccc(C(=O)NCc2cccnc2)cc1	> 50000	7.4	8.4

Source: ChEMBL document CHEMBL1135972 (J Med Chem, 2002)
